Source: the M2OR odorant receptor database
Positions count from the first letter of the chain named.

Tests used:
Conditions in all cases: stereoisomer not certain
OR7G2 (Homo sapiens) = biological target: T1, OR7G2 (Homo sapiens) (UniProt Q8NG99)
T1 sequence (whole entry): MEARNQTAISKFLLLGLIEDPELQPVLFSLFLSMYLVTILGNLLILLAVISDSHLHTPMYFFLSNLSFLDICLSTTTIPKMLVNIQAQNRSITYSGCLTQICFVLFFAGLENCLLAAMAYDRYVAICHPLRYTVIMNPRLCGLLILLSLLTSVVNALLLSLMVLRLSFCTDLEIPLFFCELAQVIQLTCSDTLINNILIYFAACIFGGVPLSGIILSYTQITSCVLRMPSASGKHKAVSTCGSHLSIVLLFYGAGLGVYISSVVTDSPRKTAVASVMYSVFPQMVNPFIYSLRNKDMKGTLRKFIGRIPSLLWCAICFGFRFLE
Procedure, shortened: (§1)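 Each receptor–molecule pair is labelled responsive or non-responsive (inactive) according to whether the original authors judged the measured signal statistically different from baseline. The data were taken from the main text and supplementary material of published papers and checked for typos and inconsistencies. Assay methods differed by source, with transient luciferase assays in mammalian cell lines being common.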

OR7G3 (Homo sapiens) = biological target: T2, OR7G3 (Homo sapiens) (UniProt Q8NG95)
T2 sequence (whole entry): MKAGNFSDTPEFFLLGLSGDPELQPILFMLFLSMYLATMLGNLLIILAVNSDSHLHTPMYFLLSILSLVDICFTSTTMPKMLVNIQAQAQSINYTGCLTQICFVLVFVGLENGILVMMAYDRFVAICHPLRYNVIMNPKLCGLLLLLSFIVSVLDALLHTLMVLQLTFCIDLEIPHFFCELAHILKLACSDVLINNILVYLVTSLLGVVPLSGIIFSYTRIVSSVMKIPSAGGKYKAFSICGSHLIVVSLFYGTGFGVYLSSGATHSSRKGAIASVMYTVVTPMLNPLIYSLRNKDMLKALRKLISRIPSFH
Procedure, shortened: as §1

OR8A1 (Homo sapiens) = biological target: T3, OR8A1 (Homo sapiens) (UniProt Q8NGG7)
T3 sequence (whole entry): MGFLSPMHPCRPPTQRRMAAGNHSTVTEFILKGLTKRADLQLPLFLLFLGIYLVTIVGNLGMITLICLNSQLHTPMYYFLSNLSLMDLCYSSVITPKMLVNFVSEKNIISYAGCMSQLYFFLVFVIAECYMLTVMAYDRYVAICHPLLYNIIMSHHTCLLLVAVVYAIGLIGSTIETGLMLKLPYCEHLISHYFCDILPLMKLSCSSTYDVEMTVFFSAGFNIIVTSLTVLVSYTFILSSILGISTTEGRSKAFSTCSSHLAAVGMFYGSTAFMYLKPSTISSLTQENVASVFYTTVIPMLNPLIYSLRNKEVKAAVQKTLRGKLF
Procedure, shortened: as §1

OR8B12 (Homo sapiens) = biological target: T4, OR8B12 (Homo sapiens) (UniProt Q8NGG6)
T4 sequence (whole entry): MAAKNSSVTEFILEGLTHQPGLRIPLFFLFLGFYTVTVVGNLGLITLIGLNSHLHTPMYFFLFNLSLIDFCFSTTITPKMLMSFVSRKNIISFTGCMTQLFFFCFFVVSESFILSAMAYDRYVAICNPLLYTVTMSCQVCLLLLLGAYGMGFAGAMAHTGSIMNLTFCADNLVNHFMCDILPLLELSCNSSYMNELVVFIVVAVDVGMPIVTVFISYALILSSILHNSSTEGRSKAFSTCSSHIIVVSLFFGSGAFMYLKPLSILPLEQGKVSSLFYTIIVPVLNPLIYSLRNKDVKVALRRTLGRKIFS
Procedure, shortened: as §1

OR8B2 (Homo sapiens) = biological target: T5, OR8B2 (Homo sapiens) (UniProt Q96RD0)
T5 sequence (whole entry): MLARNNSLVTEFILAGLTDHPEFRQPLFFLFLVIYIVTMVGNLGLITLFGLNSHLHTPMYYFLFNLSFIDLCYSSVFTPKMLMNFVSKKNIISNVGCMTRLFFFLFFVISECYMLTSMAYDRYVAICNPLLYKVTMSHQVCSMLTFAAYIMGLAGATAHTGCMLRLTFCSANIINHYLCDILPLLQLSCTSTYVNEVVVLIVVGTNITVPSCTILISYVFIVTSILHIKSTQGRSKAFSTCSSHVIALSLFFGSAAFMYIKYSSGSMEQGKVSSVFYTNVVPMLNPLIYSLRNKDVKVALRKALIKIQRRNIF
Procedure, shortened: as §1

OR8B3 (Homo sapiens) = biological target: T6, OR8B3 (Homo sapiens) (UniProt Q8NGG8)
T6 sequence (whole entry): T5 sequence (whole entry) with R24Q, I34V, T47I, N94Y, R100Q, T205I, T208M
Procedure, shortened: as §1

OR8B4 (Homo sapiens) = biological target: T7, OR8B4 (Homo sapiens) (UniProt Q96RC9)
T7 sequence (whole entry): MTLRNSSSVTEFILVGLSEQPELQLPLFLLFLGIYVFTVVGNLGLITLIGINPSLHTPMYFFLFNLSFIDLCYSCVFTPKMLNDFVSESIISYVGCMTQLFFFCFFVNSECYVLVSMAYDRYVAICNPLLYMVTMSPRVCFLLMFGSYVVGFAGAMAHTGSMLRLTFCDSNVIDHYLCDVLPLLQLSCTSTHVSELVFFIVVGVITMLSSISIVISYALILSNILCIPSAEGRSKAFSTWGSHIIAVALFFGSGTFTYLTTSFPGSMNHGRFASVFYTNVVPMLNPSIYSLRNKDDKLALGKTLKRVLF
Procedure, shortened: as §1

OR8B8 (Homo sapiens) = biological target: T8, OR8B8 (Homo sapiens) (UniProt Q15620)
T8 sequence (whole entry): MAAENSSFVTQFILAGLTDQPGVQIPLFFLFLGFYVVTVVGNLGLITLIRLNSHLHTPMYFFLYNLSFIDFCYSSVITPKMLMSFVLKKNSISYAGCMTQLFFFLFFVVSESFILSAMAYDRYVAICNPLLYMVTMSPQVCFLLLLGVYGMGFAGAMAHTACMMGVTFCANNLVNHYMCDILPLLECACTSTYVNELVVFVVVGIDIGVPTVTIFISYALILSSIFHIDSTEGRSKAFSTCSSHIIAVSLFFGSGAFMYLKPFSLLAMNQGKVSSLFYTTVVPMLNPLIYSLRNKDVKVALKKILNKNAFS
Procedure, shortened: as §1

OR8D1 (Homo sapiens) = biological target: T9, OR8D1 (Homo sapiens) (UniProt Q8WZ84)
T9 sequence (whole entry): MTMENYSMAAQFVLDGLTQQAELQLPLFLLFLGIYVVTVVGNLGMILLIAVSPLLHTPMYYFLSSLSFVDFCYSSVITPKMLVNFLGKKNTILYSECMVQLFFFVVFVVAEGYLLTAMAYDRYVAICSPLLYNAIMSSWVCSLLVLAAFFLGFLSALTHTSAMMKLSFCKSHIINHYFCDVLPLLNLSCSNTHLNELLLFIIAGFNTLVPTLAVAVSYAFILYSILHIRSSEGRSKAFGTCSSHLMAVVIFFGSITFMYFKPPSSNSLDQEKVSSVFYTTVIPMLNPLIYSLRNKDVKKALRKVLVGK
Procedure, shortened: as §1

OR7G2 = system: T10, OR7G2
T10 sequence (whole entry): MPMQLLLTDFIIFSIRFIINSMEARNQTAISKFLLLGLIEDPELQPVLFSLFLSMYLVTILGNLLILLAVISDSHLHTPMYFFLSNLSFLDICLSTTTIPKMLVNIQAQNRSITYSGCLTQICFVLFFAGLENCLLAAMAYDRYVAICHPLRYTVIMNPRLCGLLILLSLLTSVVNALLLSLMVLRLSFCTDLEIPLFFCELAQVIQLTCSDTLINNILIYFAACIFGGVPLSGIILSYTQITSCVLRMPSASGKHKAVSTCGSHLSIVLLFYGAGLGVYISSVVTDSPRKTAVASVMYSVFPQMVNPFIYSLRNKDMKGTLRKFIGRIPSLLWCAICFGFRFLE
Procedure, shortened: as §1

OR7G3 M29V = system: T11, OR7G3 M29V
T11 sequence (whole entry): T2 sequence (whole entry) with M29V
Procedure, shortened: as §1

OR8B2 L164F = system: T12, OR8B2 L164F
T12 sequence (whole entry): T5 sequence (whole entry) with L164F
Procedure, shortened: as §1

OR8B2 S273F = system: T13, OR8B2 S273F
T13 sequence (whole entry): T5 sequence (whole entry) with S273F
Procedure, shortened: as §1

OR8B3 H20R Q24R M114I = system: T14, OR8B3 H20R Q24R M114I
T14 sequence (whole entry): T5 sequence (whole entry) with H20R, I34V, T47I, N94Y, R100Q, M114I, T205I, T208M
Procedure, shortened: as §1

OR8B3 H20R Q24R Y113H = system: T15, OR8B3 H20R Q24R Y113H
T15 sequence (whole entry): T5 sequence (whole entry) with H20R, I34V, T47I, N94Y, R100Q, Y113H, T205I, T208M
Procedure, shortened: as §1

OR8B3 H20R Q24R = system: T16, OR8B3 H20R Q24R
T16 sequence (whole entry): T5 sequence (whole entry) with H20R, I34V, T47I, N94Y, R100Q, T205I, T208M
Procedure, shortened: as §1

OR8B4 = system: T17, OR8B4
T17 sequence (whole entry): T7 sequence (whole entry) with E22G
Procedure, shortened: as §1

OR8B8 L101P = system: T18, OR8B8 L101P
T18 sequence (whole entry): T8 sequence (whole entry) with L101P
Procedure, shortened: as §1

OR8D1 C127G L194P = system: T19, OR8D1 C127G L194P
T19 sequence (whole entry): T9 sequence (whole entry) with C127G, L194P
Procedure, shortened: as §1

OR8D1 L194P = system: T20, OR8D1 L194P
T20 sequence (whole entry): T9 sequence (whole entry) with L194P
Procedure, shortened: as §1

Measured: odorant receptor agonist call;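 also: active if original authors judged signal statistically different from baseline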

CCCCC(S)C(C)CO (stereo unspecified)
inactive: OR7G2 (Homo sapiens) | OR7G3 (Homo sapiens) | OR8A1 (Homo sapiens) | OR8B12 (Homo sapiens) | OR8B2 (Homo sapiens) | OR8B3 (Homo sapiens) | OR8B4 (Homo sapiens) | OR8B8 (Homo sapiens) | OR8D1 (Homo sapiens)

CCOC(C)OCC
inactive: OR8D1 (Homo sapiens)

CCCCC1OC(=O)CC1C (stereo unspecified)
inactive: OR8D1 (Homo sapiens)

CC1CCCCCCCCCCCCC(=O)C1 (stereo unspecified)
inactive: OR7G2 (Homo sapiens) | OR7G3 (Homo sapiens) | OR8A1 (Homo sapiens) | OR8B12 (Homo sapiens) | OR8B2 (Homo sapiens) | OR8B3 (Homo sapiens) | OR8B4 (Homo sapiens) | OR8B8 (Homo sapiens) | OR8D1 (Homo sapiens)

COc1ccc2ccc(=O)oc2c1
inactive: OR8D1 (Homo sapiens)

CC1=C(O)C(=O)C(C)O1 (stereo unspecified)
not listed: OR7G2 (Homo sapiens)
inactive: all other assays above

CSCSC
inactive: OR8D1 (Homo sapiens)

CC(=O)c1c(C)c([N+](=O)[O-])c(C(C)(C)C)c([N+](=O)[O-])c1C
inactive: OR7G2 (Homo sapiens) | OR7G3 (Homo sapiens) | OR8A1 (Homo sapiens) | OR8B12 (Homo sapiens) | OR8B2 (Homo sapiens) | OR8B3 (Homo sapiens) | OR8B4 (Homo sapiens) | OR8B8 (Homo sapiens) | OR8D1 (Homo sapiens)

CCCCCC1CCC(=O)O1 (stereo unspecified)
inactive: OR8D1 (Homo sapiens)

CC(C)CCO
inactive: OR8D1 (Homo sapiens)

CCCCCC(S)C(C)CO (stereo unspecified)
inactive: OR7G2 (Homo sapiens) | OR7G3 (Homo sapiens) | OR8A1 (Homo sapiens) | OR8B12 (Homo sapiens) | OR8B2 (Homo sapiens) | OR8B3 (Homo sapiens) | OR8B4 (Homo sapiens) | OR8B8 (Homo sapiens) | OR8D1 (Homo sapiens)
